# A selection: hits, their analogues and other compounds. The true share with any hit is near 5.4%.
# tolC growth inh = growth inhibitors of E. coli BW25113 tolC mutant | OD615 | 2.2% of 65,000 active | growth inhibition, % at 10 µM (by protocol);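 active = growth inhibition at or above a cutoff equal to the mean over every tested compound plus 3 SD, cut at about 60% in these data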;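 note: growth measured after 20 h incubation at 37 °C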
#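 Doses: one dose of 10 µM final / Material: E. coli BW25113 ΔtolC::kan, tolC deletion mutant strain / Buffer or medium: LB with kanamycin 50 µg/mL / Evaluation: percent growth inhibition / Detection: optical density read at 615 nm / Incubation: 37 °C, 20 h exposure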
# HePTP inhibitor = inhibitors of human HePTP phosphatase; P35236; recombinant HePTP phosphatase activity, OD absorbance; inhibition, % at 20 µM; 0.64% of 110,000 active; in the data active = inhibition above about 50%;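 note: plate controls were vehicle for no effect and reference inhibitor for full effect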
# E coli WT exp = growth inhibitors of E. coli BW25113 wild type; OD600 absorbance; growth inhibition, % at 100 µM; 0.15% of 98,000 active;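 active = growth inhibition above about 50% at one test dose, limit read from the data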;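 note: growth measured after 20 h incubation at 37 °C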
# PostGolgi yeast = growth inhibition of a yeast mutant, post-Golgi transport screen | 0.9% of 98,000 active | post-Golgi transport phenotypic cell assay | inhibition, % at 10 µM;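 note: yeast cells grown in 1536-well plates; yeast grown about 18 h at 30C before absorbance read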
# PostGolgi ctrl = inhibits growth of the yeast control strain; efflux-deficient yeast background strain, growth absorbance A615, 16 h; inhibition, % at 10 µM; 5% of 98,000 active; AID 738
# PLAP act = activates human placental alkaline phosphatase. purified PLAP enzyme, luminescent substrate read-out; stronger effect = higher value. activation fold at 20 µM. 1.2% of 96,000 active. AID 696; in the data active = activation fold above about 2
# Target sequence (P05187 whole entry, looked up): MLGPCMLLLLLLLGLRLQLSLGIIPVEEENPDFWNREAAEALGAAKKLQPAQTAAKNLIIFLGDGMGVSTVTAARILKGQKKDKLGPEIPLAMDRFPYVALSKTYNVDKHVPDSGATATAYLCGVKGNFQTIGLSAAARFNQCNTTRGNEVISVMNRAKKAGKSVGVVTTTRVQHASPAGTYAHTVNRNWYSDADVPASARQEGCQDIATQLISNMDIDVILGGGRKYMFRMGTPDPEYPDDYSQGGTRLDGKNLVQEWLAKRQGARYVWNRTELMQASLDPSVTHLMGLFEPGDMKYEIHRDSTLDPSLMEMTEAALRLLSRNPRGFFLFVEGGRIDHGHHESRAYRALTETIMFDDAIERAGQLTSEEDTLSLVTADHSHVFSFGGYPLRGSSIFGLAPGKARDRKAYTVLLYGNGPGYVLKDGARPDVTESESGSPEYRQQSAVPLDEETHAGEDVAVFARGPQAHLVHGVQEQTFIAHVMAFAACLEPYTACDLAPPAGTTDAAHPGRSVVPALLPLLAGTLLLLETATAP
# * = called active by the depositor; nt = not tested or not shown. Cut-off read from the data, not from the text of the source, unless noted: active = inhibition above about 30%; inactive = the rest.
SMILES,tolC growth inh,HePTP inhibitor,E coli WT exp,PostGolgi yeast,PostGolgi ctrl,PLAP act
O=C1NC(=S)/C(=C\c2ccc(-c3ccc([N+](=O)[O-])cc3)o2)S1,nt,49.2,nt,nt,nt,nt
Cc1cccc(N=Nc2c(N)n[nH]c2-c2ccc(Cl)cc2)c1,nt,nt,-12.0,4.7,33.6*,1
O=C1[C@H]2[C@@H](C(=O)N1c1cc(Cl)cc(Cl)c1)[C@]1(C(=O)Nc3ccccc31)N1CCC[C@@H]21,79.8*,3.7,11.0,-2.2,24.9,1.4
c1ccc(Cn2c(-c3ccco3)nc3nc4ccccc4nc32)cc1,6.2,7.2,-7.0,4.4,14.7,0.9
COc1cc(CN(C(=O)c2ccco2)c2ccc(C)cc2)ccc1O,20.7,-1.2,29.0,-11.6,11.9,0.9
O=S(=O)(Nc1cccc(-c2nc3cc(Cl)ccc3o2)c1)c1ccccc1,nt,-9.1,nt,nt,nt,nt
CC(=O)Nc1nc(COc2ccc3ccccc3c2)cs1,nt,nt,-5.0,-8.8,16.3,1.1
O=C(CCCOc1ccccc1)Nc1nccs1,2.2,6.7,4.0,14.2,7.7,1
CC1=C(C#N)C(=O)NC(=O)/C1=C\c1ccc(-c2ccc(Cl)c(Cl)c2)o1,nt,67.2*,nt,nt,nt,nt
CCCCNc1cc(C)nc(NCc2ccccc2)n1,76.6*,9.1,59.0*,-1.8,8.9,0.9
Cc1ccccc1-n1c(SCc2ccccn2)nc2n[nH]c(C)c2c1=N,23.9,nt,2.0,-3.5,21.4,2.3*
CC(C)CCn1c(=S)[nH]c2ncccc2c1=O,-1.9,-5.3,-5.0,-3.4,1.0,0.9
CN=C(NOCc1ccccc1)c1nonc1N,nt,-2.5,nt,nt,nt,nt
O=C(Nc1cc2c(oc1=O)CCCC2=O)c1ccccc1,nt,nt,5.0,0.5,13.5,1
O=C(c1cc2nc(-c3ccco3)cc(C(F)(F)F)n2n1)N1CCN(c2ccc(F)cc2)CC1,65.1*,7.9,-10.0,3.2,16.6,1.4
O=C1NC(=S)N(c2ccc(Cl)cc2)C(=O)/C1=C\c1ccc(-c2cccc(C(=O)O)c2)o1,nt,77.6*,nt,nt,nt,nt
O=C(CSc1nnc(CNC(=O)c2c(F)cccc2Cl)o1)Nc1ccc2c(c1)OCCO2,-2.6,2.9,3.0,5.7,2.2,1.5
OC(c1ccc(OCc2ccccc2)cc1)c1nnc(-c2ccccc2)o1 (stereo unspecified),nt,nt,-9.0,-3.9,26.2,0.8
CCc1cc2c3c(c(=O)oc2cc1OC)CCCC3,32.1,6.9,-6.0,-1.6,49.1*,0.9
c1ccc(CC2CCN(c3nnnn3-c3ccccc3)CC2)cc1,75.7*,6.4,-35.0,3.7,31.5*,1
C/C(=N\NC(=O)c1ccccc1O)C1C(=O)c2ccccc2C1=O,nt,nt,9.0,-0.9,9.1,2.1*
CCOc1c2ccc(C(=O)NCCc3cccs3)cc2nn1CC,nt,nt,7.0,-15.4,15.7,1.1
CN(C)c1ccc(C=Nc2ccccc2C(N)=O)cc1,-2.6,11.5,5.0,-5.6,11.5,0.9
O=C(CN(C(=O)c1cc2c(s1)CCC2)C1CCCC1)NCc1cccs1,45.4,-3.5,-4.0,-5.8,-6.7,1.3
O=C1c2[nH]nc(-c3ccccc3O)c2C(c2cccc(Cl)c2)N1CC1CCCO1 (stereo unspecified),88.0*,3.6,6.0,-6.1,3.1,1.5
SMILES,tolC growth inh,HePTP inhibitor,E coli WT exp,PostGolgi yeast,PostGolgi ctrl,PLAP act
O=c1c2c3c(sc2nc(SCc2ccc([N+](=O)[O-])cc2)n1-c1ccccc1)CCCC3,nt,3.4,nt,nt,nt,nt
Cc1ccc(N2C(=O)/C(=C\c3ccc(-c4ccc(Cl)c(C(=O)O)c4)o3)C(=O)NC2=S)cc1,nt,66.0*,nt,nt,nt,nt
N#CC1=C(S)N=C(N)C(c2nc(-c3ccccc3)cs2)C12CCCC2 (stereo unspecified),nt,nt,-12.0,-9.2,4.8,2.5*
COC(=O)c1cc(NC(=O)c2ccoc2C)cc(C(=O)OC)c1,-4.2,-2.3,-6.0,4.8,5.5,0.8
O=S(=O)(Cc1ccccc1)/C1=C(\N2CCOCC2)CCCCCC1,0.0,-2.7,-2.0,8.7,39.8*,1.1
Cc1cccc2cc(C(c3nnnn3CC3CCCO3)N3CCCC4(CCCCC4)C3)c(=O)[nH]c12 (stereo unspecified),nt,-9.6,-4.0,-1.7,21.2,1.2
FC(F)(F)c1cccc(N2CCN(c3nnnn3-c3ccccc3)CC2)c1,69.3*,11.8,1.0,-0.9,1.8,1.5
Cc1ccnc(N2CCC(C(=O)Nc3cccc(C(F)(F)F)c3)CC2)n1,64.6*,7.4,0.0,0.9,8.1,1.3
CC(=O)c1ccc(N2CCC(c3cc(-c4ccc(Cl)cc4)n[nH]3)CC2)c([N+](=O)[O-])c1,nt,nt,-12.0,40.8*,43.1*,1.3
CCC1SC2=NC(C)=C(C(=O)OC)C(c3ccc(C)cc3)N2C1=O (stereo unspecified),3.1,-6.4,0.0,-13.1,42.4*,1.5
Clc1ccc2[nH]c3c(NCC4CCCO4)ncnc3c2c1 (stereo unspecified),48.6,9.9,38.0,37.0*,1.7,1.3
COCCn1c(SCc2nc3sc(C(=O)OC)c(C)c3c(=O)[nH]2)nc2ccccc21,0.7,4.3,1.0,0.9,26.8,1.1
O=S(=O)(Nc1ccc(S(=O)(=O)N2CCCCC2)cc1)c1ccc(Br)s1,84.5*,7.1,0.0,-2.0,12.4,1.4
O=c1c2ccccc2nnn1CSc1nc2cc(Cl)ccc2c(=O)n1Cc1ccco1,-7.0,-2.9,nt,nt,nt,nt
O=C(Nc1ccc(-c2nc3ccccc3s2)cc1)c1ccc(Br)o1,nt,8.3,nt,nt,nt,nt
Cc1ccc(-c2nnc(CSc3nnc(COc4ccccc4)n3-c3ccccc3)o2)cc1,53.2,2.7,-22.0,-0.8,16.2,1.5
COC(=O)C1=C(C)NC(C)=C(C(=O)OC)C1c1ccc(N(C)C)cc1,4.2,11.7,-4.0,11.9,2.8,1.2
Cc1ccc(C)c(Nc2ncnc3nc[nH]c23)c1,-6.1,-1.8,7.0,-8.0,1.4,2.4*
Cc1cc(C)n(-c2nc(NCC(C)O)c3c4c(sc3n2)CCCC4)n1 (stereo unspecified),94.0*,-6.1,-3.0,4.6,20.1,1.6
Cc1ccc(-c2nn(-c3ccccc3)cc2/C=C(\C#N)c2cccc(C#N)c2)o1,8.1,13.5,-17.0,-7.7,27.9,1.2
Cc1ccc(-c2csc(C3C(N)=NC(S)=C(C#N)C34CCCCC4)n2)cc1 (stereo unspecified),nt,nt,-11.0,5.8,2.8,2.4*
Cc1c(C#N)c2ncn(CCCN(C)C)c(=O)c2n1-c1ccccc1,-23.9,6.9,-7.0,1.1,-0.5,1
Cc1cc(N2CCCCC2)nc2ccc(NC(=O)CCC(=O)NCCC(C)C)cc12,nt,nt,2.0,-0.5,8.8,2.2*
Cc1ccc(C)c(N2C(=O)C3C4C=CC(C4=C4CCCCC4)C3C2=O)c1 (stereo unspecified),nt,-11.6,nt,nt,nt,nt
COc1cccc(OCCCCCCN2CCOCC2)c1,nt,nt,-1.0,45.1*,21.1,1.7
SMILES,tolC growth inh,HePTP inhibitor,E coli WT exp,PostGolgi yeast,PostGolgi ctrl,PLAP act
COc1ccccc1NC(=O)CSc1nnc(Cc2ccccc2)o1,-2.5,-0.2,3.0,-4.4,10.2,1
Cc1cc(C)c2ccc(NN)nc2c1O,nt,nt,13.0,-8.3,7.8,2*
Brc1ccc(-c2nc(-c3ccccc3)no2)o1,98.1*,-5.7,7.0,3.2,0.1,0.9
CCN(CCNC(=O)C1CCN(Cc2nc(-c3ccc(Cl)cc3)oc2C)CC1)c1ccccc1,6.9,8.1,12.0,2.5,23.3,1.9
Cn1cccc1CN1CCN(C(=O)c2ccccc2F)CC1,nt,0.6,nt,nt,nt,nt
Cc1ccc(NC(=O)c2ccc(NS(=O)(=O)c3c(C)noc3C)cc2)cc1C,76.5*,3.5,7.0,1.6,0.7,1.3

# Assay outcomes (PubChem)
